Results on 71 compounds are retold here after ChEMBL document CHEMBL4513216, “Probing the Open Global Health Chemical Diversity Library for Multistage-Active Starting Points for Next-Generation Antimalarials” (ACS Infect Dis, 2020).

A short description of the data set: Toxicity liver stage against HepG2, at 10uM. It is filed as cell-based. More on the design: test concentration 10 uM, cell line HepG2-A16-CD81EGFP. The settings on record: human, HepG2-A16-CD81EGFP cells; read-out: INHIBITION
The gist of the method: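 Uninfected HepG2-A16-CD81EGFP cells, 3 × 10^3 per well, 1536-well, plated on prespotted compound at 10 μM final, parasite-free screening media added to match infected plates; puromycin 10 μM positive, DMSO 0.5% negative; run in parallel with 48 h PbLuc assay at 37 °C, 5% CO2; viability by CellTiter-Glo luminescence, normalized to controls.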
Take `Cc1nc(CN2C(=O)C[C@@H]3[C@@H]2CCN3S(C)(=O)=O)cs1`: the cytotoxicity at 10 µM was -131%.

For `Cn1nc(COc2cccnc2)c2c1CCN(c1cnccn1)C2`, the cytotoxicity at 10 µM worked out at 1.34%.

On to `O=c1c2c[nH]c(N3CCCC3)nc-2cn1CCc1ccc(Cl)cc1`, for which the cytotoxicity at 10 µM came to 11.9%.

Turning to `Cc1nn(C)c2cn(C(C)C(=O)NCc3cccnc3)nc12` (stereo unspecified), the cytotoxicity at 10 µM was 5.55%.

For `Cc1noc([C@@H]2CCO[C@@H]3CCN(Cc4ccc(C)s4)C[C@@H]32)n1`, the cytotoxicity at 10 µM was -77.6%.

Consider `N#CC1COCCN1S(=O)(=O)c1ccc2ccccc2c1` (stereo unspecified), for which the cytotoxicity at 10 µM was determined as 6.45%.

Consider `N#Cc1c2n(c3c(=O)[nH]cnc13)CCCC2`, for which the cytotoxicity at 10 µM was determined as 2.45%.

Regarding `Cc1ccc(OCC(O)Cn2ncc3cnn(C)c(=O)c32)cc1` (stereo unspecified), the cytotoxicity at 10 µM is -3.49%.

For the compound `N#Cc1ccc(CN2CCOCC2)cc1`, the cytotoxicity at 10 µM is -9.32%.

On to `OCCn1nnnc1Cc1ccc(Br)cc1`, for which the cytotoxicity at 10 µM came out at 1.54%.

Consider `O=C(Nc1c(N2CCCC2)cccc1N1CCCC1)c1cnccn1`, for which the cytotoxicity at 10 µM was -50.9%.

On to `O=S(=O)(C1CC1)N1CCC2(CC1)CC(Oc1ccccn1)CO2` (stereo unspecified), for which the cytotoxicity at 10 µM was -139%.

For `O=C(NC1CCOC1)c1cccc(S(=O)(=O)NCCCc2ncc[nH]2)c1` (stereo unspecified), the cytotoxicity at 10 µM is -2.26%.

As for `CC(C)(CNC(=O)C(C)(C)Oc1ccc2c(c1)CCCC2=O)C(N)=O`, the cytotoxicity at 10 µM is -2.25%.

Turning to `CCN(Cc1ccc(OC)c(F)c1)Cc1nc2c(cnn2C)c(=O)[nH]1`, the cytotoxicity at 10 µM was determined as 2.2%.

`Cc1cnc(C2(C)CCN(Cc3csc(C)n3)CC2)s1`: the cytotoxicity at 10 µM was -16.1%.

For the compound `Cc1nc(-c2ccco2)ccc1C(=O)N1CCn2c(C)nnc2C1`, the cytotoxicity at 10 µM was -5.83%.

Consider `COc1ccc(Nc2nc(N)c(C(C)=O)s2)cc1Cl`, for which the cytotoxicity at 10 µM came out at 0.833%.

`CC(NC(=O)NCCCc1n[nH]c(N)c1C#N)c1ccc(F)c(F)c1` (stereo unspecified): the cytotoxicity at 10 µM is -10.2%.

`CCn1cc(N)c(C(=O)NCc2cnn(C)c2)n1`: the cytotoxicity at 10 µM is -0.729%.

For the compound `CS(=O)(=O)N1CCC2(CC1)CC(CC(=O)NCC1CC1)c1ccccc12` (stereo unspecified), the cytotoxicity at 10 µM was 7.65%.

On to `Cc1oncc1C(=O)N1CC[C@H]2[C@H](C[C@@H](CN(C)C)N2CC2CC2)C1`, for which the cytotoxicity at 10 µM was 2.84%.

On to `NC(=O)CN1CCCN(C(=O)Cc2ccc3c(c2)OCO3)CC1`, for which the cytotoxicity at 10 µM came to 2.96%.

`CCC(=O)N1CCC2(CC1)CC(CC(=O)NC1CC1)c1ccccc1O2` (stereo unspecified): the cytotoxicity at 10 µM was 2.64%.

Regarding `CN(Cc1ccco1)[C@@H]1CN(C(=O)c2cnccn2)C[C@@H]2CCCO[C@@H]21`, the cytotoxicity at 10 µM stood at 3.25%.

For `CC(NCCCc1cnn(C)c1)c1ccc(Cl)s1` (stereo unspecified), the cytotoxicity at 10 µM amounted to 5.29%.

In the case of `CCC1CN(C(=O)c2cc(CN(C)CCc3ccccc3)on2)CCO1` (stereo unspecified), the cytotoxicity at 10 µM is -4.12%.

`NC(=O)N1CCc2ncc(CNC(=O)CC3CC3)n2CC1`: the cytotoxicity at 10 µM was 2.11%.

Regarding `Cc1noc(C)c1CC(=O)N1CCCC(Cn2ccnc2C)C1` (stereo unspecified), the cytotoxicity at 10 µM is -3.6%.

In the case of `CN(C)C(=O)CN1CCCC2(CCN(c3ccc(C#N)cn3)C2)C1` (stereo unspecified), the cytotoxicity at 10 µM was 4.01%.

For the compound `O=S1(=O)c2cccnc2OC(Cc2ccccc2)CN1CC1CC1` (stereo unspecified), the cytotoxicity at 10 µM is -2.46%.

Turning to `COCCNC(=O)c1cc(S(=O)(=O)N2CCCCCC2)cs1`, the cytotoxicity at 10 µM is -14.8%.

As for `O=C1[C@H]2CN(Cc3ccccn3)C[C@H]2CN1c1ccsc1`, the cytotoxicity at 10 µM was -73.2%.

In the case of `Cc1ncc(CN2CCC(O)(c3ccccc3F)CC2)cn1`, the cytotoxicity at 10 µM stood at 0.46%.

Regarding `CN(C)c1ccc(C(O)CNC(=O)NCCCc2ccccc2)cc1` (stereo unspecified), the cytotoxicity at 10 µM is -10%.

Regarding `O=C(c1cnccn1)N1CCCC(c2cccc(-n3ccnc3)n2)C1` (stereo unspecified), the cytotoxicity at 10 µM was -9.08%.

`O=C(O)c1csc(S(=O)(=O)Nc2cccc(OC(F)F)c2)c1`: the cytotoxicity at 10 µM was -2.63%.

`O=C(CCn1c(C(F)(F)F)cc2cccnc21)N1CCC(O)CC1`: the cytotoxicity at 10 µM was -28.5%.

Turning to `O=C(C[S+]([O-])C1CCCC1)NCCOc1cccc(Cl)c1` (stereo unspecified), the cytotoxicity at 10 µM was -143%.

With `CC(C)CN1CC(C(=O)NCCc2c[nH]cn2)CC1=O` (stereo unspecified), the cytotoxicity at 10 µM was -3.62%.

Regarding `NC(=O)c1ccc2c(c1)nc1n2CCN(Cc2ccco2)C1`, the cytotoxicity at 10 µM was -11.3%.

On to `CC(C)CC(CO)NS(=O)(=O)Cc1ccon1` (stereo unspecified), for which the cytotoxicity at 10 µM was -3.33%.

Turning to `COC(CNC(=O)C1CC1)c1ccc(C)s1` (stereo unspecified), the cytotoxicity at 10 µM was -3.08%.

Take `O=C1CC[C@H]2[C@H](CCN2C(=O)C2CCOC2)N1Cc1ccncc1` (stereo partly specified): the cytotoxicity at 10 µM came out at 6.67%.

As for `O=C(Nc1cccnc1)C1CCN(c2cc(-n3ccnc3)ncn2)CC1`, the cytotoxicity at 10 µM was -3.3%.

`CCCc1ccc(N2CCN(Cc3nc4ccccc4n3C)CC2)cc1`: the cytotoxicity at 10 µM came out at 7.06%.

Take `CC(=O)N1CCC12CCN(Cc1ccco1)CC2`: the cytotoxicity at 10 µM stood at 1.17%.

For the compound `CSc1nc2cc(C)n(CC(=O)Nc3nccs3)c2c(=O)n1CC(C)C`, the cytotoxicity at 10 µM was -12.6%.

`CNC(=O)NC(=O)CCSc1ccccc1C`: the cytotoxicity at 10 µM came to 4.11%.

As to `CC(Cn1cccn1)NCCS(=O)(=O)c1ccc(Cl)cc1` (stereo unspecified), the cytotoxicity at 10 µM is -6.19%.

As to `CN1CCC/C1=N\S(=O)(=O)c1ccc(NC(=O)CCc2cccs2)cc1`, the cytotoxicity at 10 µM is -8.55%.

For `Cc1cncc(C2CCN(Cc3ccc(S(C)(=O)=O)cc3)CC2)n1`, the cytotoxicity at 10 µM is -1.03%.

With `O=C(c1ccc(NCc2cccc(F)c2)cc1)N1CCCC1`, the cytotoxicity at 10 µM came out at 10.1%.

For the compound `O=C(NCCOc1ccc(F)c(F)c1)NCc1cccc(CO)c1`, the cytotoxicity at 10 µM was -8.86%.

With `CCCn1nccc1-c1cc(C2CCN(C(C)=O)CC2)ccn1`, the cytotoxicity at 10 µM is -1.68%.

Consider `CN(C)c1nc(CNC(=O)Nc2cccc([S+](C)[O-])c2)cs1` (stereo unspecified), for which the cytotoxicity at 10 µM was -5.27%.

Take `c1nc(N2CCOCC2)nc2c1COCC21CCN(CC2CC2)C1` (stereo unspecified): the cytotoxicity at 10 µM was determined as 9.69%.

On to `CN1CCCN(c2nc(C3CC3)ns2)CC1`, for which the cytotoxicity at 10 µM is -3.23%.

As for `Cc1cnn(C2CCCN(C(=O)c3cn4cccnc4n3)C2)c1` (stereo unspecified), the cytotoxicity at 10 µM is -11.4%.

In the case of `CN1CCC(N(Cc2ccccc2F)C(=O)NCc2ccncc2)CC1`, the cytotoxicity at 10 µM is -2.14%.

Regarding `CN(C)CCN(C)C[C@H]1CN2CC[C@H]1C[C@@H]2CNC(=O)Nc1ccsc1`, the cytotoxicity at 10 µM stood at 9.53%.

In the case of `CCn1nc(C)c(C(=O)Nc2ccc3c(c2)C(C)(C)C(=O)N3C)c1C`, the cytotoxicity at 10 µM was determined as 6.42%.

As for `CCS(=O)(=O)CCN(C)Cc1cc(C)ccc1OC`, the cytotoxicity at 10 µM was -51.5%.

Take `O=C(CSCc1ccncc1)N(Cc1ccsc1)C1CC1`: the cytotoxicity at 10 µM was -11.2%.

`CCCNC(=O)Nc1cc2c(cc1SC)OCCO2`: the cytotoxicity at 10 µM is -19%.

With `Cc1cnn(CC2CCCCN2C(=O)Cc2ccc(C#N)cc2)c1` (stereo unspecified), the cytotoxicity at 10 µM is -7.09%.

For `Cc1cc(NC(=O)NCC(C(C)C)N2CCOCC2)n(C)n1` (stereo unspecified), the cytotoxicity at 10 µM is -17.2%.

For `O=C(Nc1cn[nH]c1)c1ccc(O)nc1`, the cytotoxicity at 10 µM is -1.09%.

`O=C(c1cccc(F)c1)N(CCCO)S(=O)(=O)c1cccs1`: the cytotoxicity at 10 µM was determined as 3.51%.

On to `O=C(c1coc2ccccc12)N1CCCC(O)(CO)CC1` (stereo unspecified), for which the cytotoxicity at 10 µM is 6.41%.

In the case of `Cc1cc(Cc2ccc(S(=O)(=O)N3CCCC3)cc2)c(=O)[nH]n1`, the cytotoxicity at 10 µM was determined as 6.47%.
